Source: ChEMBL document CHEMBL1926673, “Synthesis, molecular docking study and antitumor activity of novel 2-phenylindole derivatives” (Eur J Med Chem, 2012)

Tests used:
[1] = tested on: MCF7; experiment: Cytotoxicity against human MCF7 cells after 48 hrs by SRB assay; type: functional, cell-based; settings: MCF7, 48 h
Outline: (§1)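 Cells seeded at 10⁴ per well and allowed to attach for 24 h, then exposed to compounds at 0, 1, 2.5 and 10 (four levels), triplicate wells per dose, for 48 h at 37 C in 5% CO₂. Cells were then fixed, washed and stained with sulforhodamine B. Excess dye was removed with acetic acid, and bound dye was recovered in Tris EDTA buffer. Results are given as IC₅₀.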

[2] = tested on: MDA-MB-231; experiment: Cytotoxicity against human MDA-MB-231 cells after 48 hrs by SRB assay; type: functional, cell-based; settings: MDA-MB-231, 48 h; outline: as §1

Compound	IC50 [1] [nM]	IC50 [2] [nM]
O=C1NC(=O)C(=Cc2c(-c3ccc(O)cc3)[nH]c3ccccc23)C(=O)N1	41.8	
Oc1ccc(-c2cc3ccccc3[nH]2)cc1	71.8	
O=Cc1c(-c2ccc(O)cc2)[nH]c2ccccc12	9	42.2
CC(=O)N/N=C/c1c(-c2ccc(O)cc2)[nH]c2ccccc12	32.3	
O=C(N/N=C/c1c(-c2ccc(O)cc2)[nH]c2ccccc12)c1ccccc1	18.7	28.2
Nc1ccccc1C(=O)N/N=C/c1c(-c2ccc(O)cc2)[nH]c2ccccc12	17.9	29.7
Nc1ccc(C(=O)N/N=C/c2c(-c3ccc(O)cc3)[nH]c3ccccc23)cc1	3.7	37.8
O=C(N/N=C/c1c(-c2ccc(O)cc2)[nH]c2ccccc12)c1ccc([N+](=O)[O-])cc1	1.6	32.5
O=C(N/N=C/c1c(-c2ccc(O)cc2)[nH]c2ccccc12)c1ccc(Cl)cc1	3.8	37.2
CN/N=C/c1c(-c2ccc(O)cc2)[nH]c2ccccc12	17.7	47.5
Oc1ccc(-c2[nH]c3ccccc3c2/C=N/Nc2ccccc2)cc1	6.7	25.1
Oc1ccc(-c2[nH]c3ccccc3c2/C=N/Nc2ccccc2Cl)cc1	5.7	31.6
NC(=S)N/N=C/c1c(-c2ccc(O)cc2)[nH]c2ccccc12	32	
O/N=C/c1c(-c2ccc(O)cc2)[nH]c2ccccc12	27.6	
O=C1NC(=S)NC(=O)C1=Cc1c(-c2ccc(O)cc2)[nH]c2ccccc12	55.1	
N#CC(C#N)=Cc1c(-c2ccc(O)cc2)[nH]c2ccccc12	87.7	
Oc1ccc(-c2[nH]c3ccccc3c2-c2nc3ccccc3[nH]2)cc1	23.5	
Oc1ccc(-c2[nH]c3ccccc3c2-c2nc3ccccc3o2)cc1	17.5	15.3
Oc1ccc(-c2[nH]c3ccccc3c2-c2ncc[nH]2)cc1	28.4	
COC(=O)Oc1ccc(-c2cc3ccccc3[nH]2)cc1	93.6	
COC(=O)COc1ccc(-c2cc3ccccc3[nH]2)cc1	35	
CCOC(=O)COc1ccc(-c2cc3ccccc3[nH]2)cc1	102	

Compound	IC50 [1] [nM]	IC50 [2] [nM]
NC(=O)COc1ccc(-c2cc3ccccc3[nH]2)cc1	37.6	
O=C(COc1ccc(-c2cc3ccccc3[nH]2)cc1)NCCO	96.8	
O=C(COc1ccc(-c2cc3ccccc3[nH]2)cc1)Nc1ccncc1	21.1	
O=C(COc1ccc(-c2cc3ccccc3[nH]2)cc1)Nc1cnccn1	36.3	
O=C(COc1ccc(-c2cc3ccccc3[nH]2)cc1)N(CCO)CCO	27.5	
CN(C)C(=O)COc1ccc(-c2cc3ccccc3[nH]2)cc1	34.3	
O=C(COc1ccc(-c2cc3ccccc3[nH]2)cc1)N1CCCC1	14.8	42.2
NNC(=O)COc1ccc(-c2cc3ccccc3[nH]2)cc1	20	
O=C(COc1ccc(-c2cc3ccccc3[nH]2)cc1)NNc1ccccc1	28	
CC(=O)NNC(=O)COc1ccc(-c2cc3ccccc3[nH]2)cc1	92.9	
NC(=S)NNC(=O)COc1ccc(-c2cc3ccccc3[nH]2)cc1	44.7	
NS(=O)(=O)c1ccc(NC(=O)COc2ccc(-c3cc4ccccc4[nH]3)cc2)cc1	24.2	
Cc1cc(NS(=O)(=O)c2ccc(NC(=O)COc3ccc(-c4cc5ccccc5[nH]4)cc3)cc2)no1	17.5	9.56
O=C(COc1ccc(-c2cc3ccccc3[nH]2)cc1)Nc1ccc(S(=O)(=O)Nc2nccs2)cc1	7.4	29
Cc1cc(C)n(C(=O)COc2ccc(-c3cc4ccccc4[nH]3)cc2)n1	43.2	
Cc1cc(-c2ccccc2)nn1C(=O)COc1ccc(-c2cc3ccccc3[nH]2)cc1	48.9	
CC1=NN(C(=O)COc2ccc(-c3cc4ccccc4[nH]3)cc2)C(=O)C1	31.8	
c1ccc(-c2nnc(COc3ccc(-c4cc5ccccc5[nH]4)cc3)o2)cc1	13.7	18.3
Nc1ccc(-c2nnc(COc3ccc(-c4cc5ccccc5[nH]4)cc3)o2)cc1	48	
Nc1ccccc1-c1nnc(COc2ccc(-c3cc4ccccc4[nH]3)cc2)o1	26	
Oc1ccccc1-c1nnc(COc2ccc(-c3cc4ccccc4[nH]3)cc2)o1	39	
COc1ccc2nc(-c3nnc(COc4ccc(-c5cc6ccccc6[nH]5)cc4)o3)ccc2c1	22.1	
